SR-BI DiI inh: inhibitors of mouse SR-BI mediated HDL lipid uptake; ldlA[mSR-BI] CHO cells, DiI-HDL uptake fluorescence, 3 h; Q61009; AID 488896; inhibition, % at 12.5 µM; 320,000 tested, 0.96% active;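 active means mean replicate inhibition of at least 70% and a set share of replicates each scoring 70 or more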
Target sequence (Q61009 whole entry, looked up): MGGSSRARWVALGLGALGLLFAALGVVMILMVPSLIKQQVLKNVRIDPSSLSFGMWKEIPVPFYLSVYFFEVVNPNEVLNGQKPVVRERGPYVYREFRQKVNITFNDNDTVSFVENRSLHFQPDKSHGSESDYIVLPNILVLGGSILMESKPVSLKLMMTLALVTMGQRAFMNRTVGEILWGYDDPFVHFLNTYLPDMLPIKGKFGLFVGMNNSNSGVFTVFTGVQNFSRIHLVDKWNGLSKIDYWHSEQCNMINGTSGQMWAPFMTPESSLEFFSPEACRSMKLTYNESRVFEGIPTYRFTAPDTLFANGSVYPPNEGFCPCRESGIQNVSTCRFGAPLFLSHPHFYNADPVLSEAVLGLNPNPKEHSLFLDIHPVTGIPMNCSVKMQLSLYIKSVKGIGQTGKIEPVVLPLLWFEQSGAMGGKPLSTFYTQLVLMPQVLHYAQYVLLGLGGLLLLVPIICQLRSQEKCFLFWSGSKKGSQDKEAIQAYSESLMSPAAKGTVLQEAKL
C2C12 statin: suppression of simvastatin myotoxicity. 330,000 tested, 0.78% active. rescue of ATP level, % at 7.49 µM. C2C12 myotubes + simvastatin, ATP luminescence, 48 h; scaled: DMSO 0, geranylgeraniol control 100;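 active means mean ATP rescue above about 67%, or every replicate alone reaching that limit, limit read from the data, passing the limit was not always enough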;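 further: myotubes were challenged with 10 µM simvastatin during compound exposure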
SR-BI DiI-HDL act: activators of SR-BI mediated HDL lipid uptake. CHO ldlA[mSR-BI] cells, DiI-HDL uptake fluorescence, 3 h; 100 = double the neutral-control signal. 320,000 tested, 0.096% active. AID 504775. activation, % at 12.5 µM;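 active means mean replicate activation of at least 60% and every replicate at or above 60%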
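Test system: SR-BI-overexpressing, LDLR-lacking CHO cells; Medium: Ham's F12 with 0.5% BSA, HEPES 25 mM, pH 7.4; Schedule: 3 h, 37 °C; Technique: bottom-read fluorescence, 550/595 nm.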
Vif imaging: inhibitors of HIV Vif; HEK293T cells, Vif self-association by quenched fluorescence, imaging, 24 h; inhibition, % at 7.49 µM; 340,000 tested, 0.35% active; AID 602346; in the data active means inhibition above about 50%, passing the limit was not always enough
Hits are given with their value; i = inactive; nt = no result shown. The list is not random: actives were taken first. Their share in the collection is about 1.7%.

SMILES	SR-BI DiI inh	C2C12 statin	SR-BI DiI-HDL act	Vif imaging
COc1ccccc1-n1nnnc1SCC(=O)Nc1ccccc1	i	i	i	i
COC(=O)C[C@@H]1CC[C@@H]2[C@@H](COc3ccc(NS(=O)(=O)c4ccccc4F)cc3C(=O)N2C)O1	nt	i	nt	nt
CCOc1cc(/C=N/NC(=O)c2ccc(CN3CCOCC3)cc2)ccc1OC	i	nt	i	i
N#Cc1cc2c(nc1SCC(=O)Nc1sc3c(c1C#N)CCC3)CCCC2	i	i	i	i
Cc1cc(N)c(NC2=CC(=O)CC(C)(C)C2)cc1C	i	137.8	i	i
CC(C)CC(=NNC(=O)c1ccncc1)c1cc(Cl)ccc1O	127	i	i	55
COc1ccc(OC)c(/C=N/N2CCN(c3ccc(Cl)cc3)CC2)c1	i	i	148	i
CCOc1ccc(NC(=O)CN(Cc2ccccc2)S(C)(=O)=O)cc1	i	110	i	i
CC(C)NC(=O)N(C)C[C@@H]1Oc2ccc(NC(=O)C3CC3)cc2CC(=O)N([C@@H](C)CO)C[C@H]1C	nt	i	nt	nt
O=C(C[C@H]1C[C@@H]2c3cc(NS(=O)(=O)c4ccc(F)cc4)ccc3O[C@@H]2[C@@H](CO)O1)NCc1ccccc1F	nt	i	nt	nt
Cc1occc1C(=O)N/N=C/c1c[nH]c2ccccc12	i	i	i	i
CCCNC(=O)C[C@H]1CC[C@H]2[C@H](COc3ccc(NC(=O)Nc4c(C)noc4C)cc3C(=O)N2C)O1	nt	i	nt	nt
COc1cc(/C=C/c2ccc3cccc(O)c3n2)cc(Br)c1OC	82	i	i	i
COc1ccc(C(=O)Nc2cc3c4c(c2)C(C)C(=O)N4CCC3)cc1OC (configuration not stated)	78.6	i	i	i
CSc1cccc(NC(=S)NCCCN2CCN(c3ccc(F)cc3)CC2)c1	i	nt	200.7	i
CC(=O)NCCC(=O)Nc1sc2c(c1-c1nc3ccccc3[nH]1)CCCC2	i	nt	i	i
C[C@]12C(=O)N(c3ccc(Br)cc3)C(=O)N1[C@@H]1c3ccccc3OC[C@@H]1[C@H]2c1ccccc1	75	i	i	i
COc1ccc(NC(=O)Nc2ccc3c(c2)C(=O)N([C@H](C)CO)C[C@H](C)[C@H](CN(C)C(=O)C2CCCCC2)OCCCC[C@H](C)O3)cc1	nt	71	nt	nt
CC(C)[C@@H](C)NC(=O)N(C)C[C@H]1OCc2ccccc2-c2c(n(C)c3ccccc23)C(=O)N([C@H](C)CO)C[C@H]1C	nt	i	nt	nt
Clc1ccc(-c2csc(N/N=C/c3ccc4c(c3)OCO4)n2)cc1	109	nt	i	i
CCN(CC)c1ccc(/C=C2\CCC(/C=N/NC(=O)c3ccc(=O)n(C)c3)=C2N2CCOCC2)cc1	99.6	nt	i	i
O=C(CCCCn1c(=O)c2ccccc2n(CC(=O)NC2CCCC2)c1=O)NCc1ccco1	i	i	i	i
CCOc1ccc(NC(N)=O)cc1	i	i	i	65
CC1(C)N=C(N)N=C(N)N1c1ccc(F)cc1F	i	104	i	i
C[C@H](CO)N1C[C@H](C)[C@H](CN(C)C(=O)c2ccccc2)Oc2cc(C3=CCCCC3)ccc2S1(=O)=O	nt	i	nt	nt
SMILES	SR-BI DiI inh	C2C12 statin	SR-BI DiI-HDL act	Vif imaging
CC1=NN(c2ccccc2)C(=O)/C1=C/c1cc(C)n(C2CC2)c1C	72	nt	i	i
CCCCCCCCOC(=O)c1cc([N+](=O)[O-])c(Sc2ncnc3nc[nH]c23)c([N+](=O)[O-])c1	77	nt	i	i
CCOC(=O)C[C@H]1c2ccccc2S(=O)(=O)N1c1ccccc1	i	i	i	i
CC=Cc1ccc2n(c1=O)C[C@@H]1[C@@H](CO)[C@H](C(=O)NCC)N(Cc3ccccc3Cl)[C@H]21 (mixture of isomers)	nt	i	nt	nt
COc1ccc(CN2C[C@H](C)[C@@H](OC)CN(C)C(=O)c3ccc(NC(C)=O)cc3OC[C@@H]2C)cc1	nt	i	nt	nt
c1ccc2c(c1)CNC1(CCCCC1)C2	i	107	nt	i
O=C(CSC1=NNC(c2ccccn2)S1)Nc1ccc(C(F)(F)F)cc1 (configuration not stated)	95	nt	i	i
O=C(COC(=O)c1cc([N+](=O)[O-])ccc1N1CCOCC1)c1ccc(OC(F)F)cc1OC(F)F	76	i	i	i
Cc1ccc(S(=O)(=O)CCC(=O)Nc2cccc([N+](=O)[O-])c2)cc1	i	nt	i	i
C[C@H]1CN([C@@H](C)CO)C(=O)Cc2cc(NS(C)(=O)=O)ccc2O[C@@H]1CN(C)S(=O)(=O)c1ccccc1	nt	i	nt	nt
CC(Cc1ccccc1)N/C=C1\CC(=O)NC1=O (configuration not stated)	i	80	i	i
Cc1cc(C(=O)OCC(=O)Nc2cc(C(F)(F)F)ccc2N2CCOCC2)c(C)o1	i	94	i	i
C[C@H]1CN([C@@H](C)CO)C(=O)Cc2cc(NC(=O)C3CC3)ccc2O[C@H]1CN(C)S(=O)(=O)c1cn(C)cn1	nt	i	nt	nt

Screens from PubChem.
